Here are results for 32 molecules from ChEMBL document CHEMBL5107936, “Anti-amyloidogenic indolizino[3,2-c]quinolines as imaging probes differentiating dense-core, diffuse, and coronal plaques of amyloid-β” (RSC Med Chem, 2021).

One data set concerns HT-22. Briefly: Cytotoxicity against mouse HT-22 cells assessed as reduction in cell viability incubated for 18 hrs by MTT assay. The note with it: ht-22, 18 h. In kind it is toxicity, cell-based.
In data set [1] the target is Amyloid-beta precursor protein (Homo sapiens) (UniProt P05067). Nature of the data set: Inhibition of Amyloid beta (1 to 42 ) (unknown origin) aggregation assessed as fibrilization amyloid beta by measuring beta sheets at 1 to 50 uM incubated for 3 days by Thioflavin T based fluorescence assay. The note with it: dose 1-50 µM, time 3.0 day.
Chain of Amyloid-beta precursor protein (Homo sapiens) (P05067 whole entry): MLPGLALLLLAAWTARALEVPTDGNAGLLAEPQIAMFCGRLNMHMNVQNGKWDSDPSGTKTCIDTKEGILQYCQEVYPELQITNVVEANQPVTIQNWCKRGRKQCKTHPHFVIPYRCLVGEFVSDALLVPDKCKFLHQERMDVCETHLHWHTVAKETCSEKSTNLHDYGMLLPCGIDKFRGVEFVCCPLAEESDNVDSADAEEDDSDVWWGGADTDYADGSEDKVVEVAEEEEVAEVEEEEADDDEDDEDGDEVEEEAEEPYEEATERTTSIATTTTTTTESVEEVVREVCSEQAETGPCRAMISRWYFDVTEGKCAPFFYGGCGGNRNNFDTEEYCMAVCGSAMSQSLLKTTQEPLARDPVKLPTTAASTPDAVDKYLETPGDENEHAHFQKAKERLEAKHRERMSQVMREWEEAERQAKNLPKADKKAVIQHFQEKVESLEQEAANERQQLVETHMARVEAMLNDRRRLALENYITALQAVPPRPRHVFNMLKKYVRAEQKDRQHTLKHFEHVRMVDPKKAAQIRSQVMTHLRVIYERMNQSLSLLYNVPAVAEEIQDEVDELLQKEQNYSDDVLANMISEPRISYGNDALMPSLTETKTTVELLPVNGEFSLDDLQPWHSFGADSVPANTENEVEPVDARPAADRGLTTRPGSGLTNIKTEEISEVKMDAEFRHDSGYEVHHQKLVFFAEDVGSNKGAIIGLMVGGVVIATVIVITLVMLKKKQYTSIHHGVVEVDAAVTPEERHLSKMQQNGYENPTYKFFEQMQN
For data set [2] the target is unchanged. Nature of the data set: Inhibition of Amyloid beta (1 to 42 ) (unknown origin) disaggregation assessed as reduction in mature fibril at 50 uM preincubated with amyloid beta followed by compound addition and measured after 3 days by Thioflavin T based fluorescence assay. The following applies: time 3.0 day.
Data set [3] shares this target. Nature of the data set: Inhibition of Amyloid beta (1 to 42 ) (unknown origin) aggregation at 0.5 to 50 uM incubated for 3 days followed by incandescent lamp irradiation by photo-induced cross-linking of unmodified proteins method. The following applies: dose 0.5-50 µM, time 3.0 day. In a few lines: (§1)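 Cross-linked Aβ products resolved on gels, imaged by fluorescence scanning and by silver staining. Band area quantified by densitometry and normalized to the 3-day aggregates, set as 100%.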

The target is the same in data set [4]. Briefly: Inhibition of Amyloid beta (1 to 42 ) (unknown origin) disaggregation assessed as reduction in aggregation by measuring monomer band intensity at 0.5 to 50 uM incubated for 3 days followed by incandescent lamp irradiation by photo-induced cross-linking of unmodified proteins method. The following applies: dose 0.5-50 µM, time 3.0 day. In a few lines:
as §1

As to `Cc1cccn2c1cc1c3ccccc3nc(-c3cc4ccccc4o3)c12`, the Activity result with HT-22 is recorded as “Toxic”.

As for `COc1ccc(-c2nc3ccccc3c3cc4ccccn4c23)cc1`, the Activity result in the data set on HT-22 is “Toxic”.

For the molecule `COC(=O)c1c2c3ccccc3nc(-c3ccc[nH]3)c2n2ccccc12`, the Activity entry in the data set on HT-22 is on record as “Toxic”. With `COc1ccc(-c2nc3ccccc3c3c(-c4ccc(F)cc4)c4ccccn4c23)cc1`, in the data set on HT-22, the Activity entry is “Toxic”. For the molecule `c1ccc(-c2nc3ccccc3c3cc4ccccn4c23)cc1`, in the data set on HT-22, the Activity entry was “Toxic”. Take `c1ccc(-c2nc3ccccc3c3cc4ccccn4c23)nc1`: the Activity entry in the data set on HT-22 is “Toxic”. In the case of `Clc1ccc(-c2nc3ccccc3c3cc4ccccn4c23)s1`, the Activity result with HT-22 is reported as “Toxic”. Regarding `COc1cccc(-c2nc3ccccc3c3cc4ccccn4c23)c1`, the Activity entry with HT-22 is listed as “Toxic”. In the case of `c1csc(-c2nc3ccccc3c3cc4ccccn4c23)c1`, in the data set with HT-22, the Activity entry is given as “Toxic”. Still for that read-out and setting: the result for `Brc1ccc(C2Nc3ccccc3-c3cc4ccccn4c32)cc1` (stereo unspecified) reads “Toxic”; that for `Cc1cccn2c1cc1c3ccccc3nc(-c3ccco3)c12`, “Toxic”. Turning to `Cc1cccn2c1cc1c3ccccc3nc(-c3cccc4ccccc34)c12`, the Activity result in the data set with HT-22 was “Toxic”. As to `COc1cc(OC)cc(-c2nc3ccccc3c3cc4ccccn4c23)c1`, the Activity result in the data set on HT-22 is “Toxic”. For the molecule `CN(C)c1ccc(-c2nc3ccccc3c3cc4ccccn4c23)cc1`, the Activity result with HT-22 is on record as “Toxic”. Besides, the inhibition in data set [1] is more than 30%; in data set [2], more than 60%; in data set [3], 20%; in data set [4], 10%. With `Cc1cccn2c1cc1c3ccccc3nc(-c3cccc(F)c3)c12`, the Activity result in the data set on HT-22 is “Toxic”. For the molecule `Clc1ccc(-c2nc3ccccc3c3cc4ccccn4c23)cc1`, the Activity entry in the data set on HT-22 was “Toxic”. With `COc1cc(OC)cc(-c2nc3ccccc3c3cc4c(C)cccn4c23)c1`, in the data set on HT-22, the Activity entry was “Toxic”.

As to `COc1ccc(-c2nc3ccccc3c3cc4ccccn4c23)cc1OC`, in the data set on HT-22, the Activity entry is given as “Toxic”. Same read-out and setting: for `Cc1ccc(-c2nc3ccccc3c3cc4c(C)cccn4c23)cc1` the value was “Toxic”; for `CCOC(=O)c1c2c3ccccc3nc(-c3ccc(OC)c(OC)c3)c2n2ccccc12`, “Toxic”. Same read-out and setting: the result for `Brc1ccc(-c2nc3ccccc3c3cc4ccccn4c23)cc1` reads “Toxic”; that for `COc1ccc(-c2nc3ccccc3c3c(I)c4ccccn4c23)cc1`, “Toxic”; that for `COc1cccc(-c2nc3ccccc3c3cc4c(C)cccn4c23)c1`, “Toxic”. `COc1ccc(-c2nc3ccccc3c3cc4ccc(Br)cn4c23)cc1OC`: the Activity result in the data set with HT-22 is “Toxic”. Besides, the values for the inhibition in data set [1], in data set [2] and in data set [3] were more than 30%, 40% and 20%, respectively. On to `c1ccc2c(-c3nc4ccccc4c4cc5ccccn5c34)cccc2c1`, for which, in the data set on HT-22, the Activity entry is “Toxic”. For `COc1cc(OC)cc(-c2ccc3cc4c5ccccc5nc(-c5cccc6ccccc56)c4n3c2)c1`, the Activity result with HT-22 is “Toxic”. Moreover, in data set [1], the inhibition was more than 30%. For `c1ccc2cc(-c3nc4ccccc4c4cc5ccccn5c34)ccc2c1`, the Activity entry with HT-22 is listed as “Toxic”. As for `Brc1ccc2cc3c4ccccc4nc(-c4ccco4)c3n2c1`, in the data set with HT-22, the Activity result is recorded as “Toxic”. Besides, in data set [1], the inhibition is more than 30%. Consider `COc1ccc(-c2nc3ccccc3c3cc4c(C)cccn4c23)cc1OC`, for which, in the data set on HT-22, the Activity result is listed as “Toxic”. Also, the results for the inhibition in data set [1], in data set [2] and in data set [3] were more than 30%, 40% and 20%, respectively. For the molecule `Cc1ccc2cc3c4ccccc4nc(-c4cccc5ccccc45)c3n2c1`, the Activity result in the data set with HT-22 was “Toxic”. For `COc1ccc(-c2nc3ccccc3c3cc4ccc(-c5cc(OC)cc(OC)c5)cn4c23)cc1`, the Activity result in the data set with HT-22 is recorded as “Toxic”.

For `Cc1cccn2c1cc1c3ccccc3nc(-c3cc4ccccc4[nH]3)c12`, in the data set with HT-22, the Activity result is listed as “Toxic”. The inhibition in data set [1] was more than 30%; in data set [2], 40%.
